Compound activity (PubChem BioAssay)
The list is not random: actives were taken first. Their share in the collection is about 1.9%.
PGC1a acetyl inh: lowers PGC1a acetylation signal in U2OS cells. AID 651687. inhibition, % at 15.6 µM. AlphaScreen anti-acetyl-lysine; with virally co-expressed GCN5 acetyltransferase. 0.17% of 350,000 active;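 active = every replicate shows inhibition of at least 40%; inconclusive = mean inhibition at least 40% but some replicate below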
F508del corr: correctors of CFTR F508del function in bronchial epithelial cells | CFBE cells, YFP halide quenching; stimulated with forskolin plus potentiator P3; % fluorescence drop versus neutral controls | 0.36% of 350,000 active | activity (quench increase), % at 7.58 µM | AID 720511;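 active = mean added fluorescence quench of at least 8% versus neutral control, with both replicates also reaching 8%; inconclusive = only one of the mean or replicate conditions met; inactive = mean below 8% and not both replicates reaching 8%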;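 note: cells transiently co-express mutant CFTR-F508del with the halide-sensitive YFP; corrector assay measuring rescue of mutant channel to the surface after 24 h compound exposure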
DENV2 CPE rescue: inhibitors of DENV2 cytopathic effect. DENV2-infected cells, cytopathic effect rescue, plate reader. CPE inhibition, % at 9.99 µM. 1.7% of 350,000 active. AID 651640; in the data active = CPE inhibition above about 20%, passing the limit was not always enough; inconclusive = no clear call, values can overlap the other calls; tested in BHK-21 cells
FN deposit inh: fibronectin deposition inhibition; AID 743247; AH1F fibroblasts, Alexa488-fibronectin deposition fluorescence, overnight; 0.086% of 350,000 active; inhibition, % at 12.6 µM;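 active = mean inhibition across replicates of 30% or more, regardless of how many single replicates reach that level; inconclusive = mean under 30% yet at least half of replicates reach 30%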
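Test system: AH1F fibroblast monolayer depositing Alexa488-labelled fibronectin into matrix. Input: 10000 cells per well. Technique: fluorescence, ex 485 nm, em 525 nm. Buffer or medium: DMEM plus 2% serum, read in PBS. Timing: 1 h cell adhesion before compound, then overnight fibronectin incubation. Compound: single dose, pinned. Read-out basis: inhibition from reduced deposited-fibronectin fluorescence.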
Xi reactivation: activators of X-chromosome reactivation in mouse fibroblasts; XiGFP mouse fibroblasts, % GFP-positive cells imaging, 3 d; cells co-treated with 5-aza-dC sensitizer; scaled so ellipticine positive control = 100%; activation, % at 7.58 µM; 0.055% of 360,000 active;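 active = mean normalized replicate activation at least 10% and every replicate at or above 10%; inconclusive = only one of the two criteria met; inactive = mean below 10% and not all replicates reach 10%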
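assay system = SV40-immortalized XiGFP fibroblast cells, line 68-5-11 | buffer or medium = DMEM plus 5-aza-dC sensitizer | doses = single-point pinned compound dosing | times = 3-day compound exposure, then 15 min fixation at room temperature | benchmarks = positive control ellipticine, 6 µM final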
Cneo AK release: Cryptococcus neoformans lysis via adenylate kinase release; C. neoformans lysis, adenylate kinase release luminescence, 4 h; normalised: neutral wells 0, clomiphene wells 100; lysis activity, % at 15 µM; 0.2% of 360,000 active; AID 651654;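 active = mean lysis activity across replicates of at least 80%, whatever share of replicates individually reach that level; inactive = mean lysis activity below 80%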
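Material – Cryptococcus neoformans yeast cells · Quantity – 5 × 10^6 yeast cells/mL · Buffer or medium – YPD medium · Compound – single dose · Timing – 4 h static compound exposure, 37 °C, read 1 h post-reagent · Signal – adenylate kinase release luminescence · Read-out basis – lysis from increased AK signal · Benchmarks – Clomiphene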
Large screens that a line does not name were inactive.

O=C(C[C@H]1C[C@H]2c3cc(NC(=O)NC4CCCC4)ccc3O[C@H]2[C@@H](CO)O1)NCC(F)(F)F	none
C=CCN1C(=O)c2ccccc2NC1c1ccc(Br)s1 (configuration not stated)	none
COc1ccc(NC(=O)N[C@H]2CC[C@@H](CCn3cc(-c4ccccc4F)nn3)O[C@@H]2CO)cc1	none (no result: FN deposit inh)
O=C(Nc1ccc(F)cc1)N1CC(=O)N2[C@@H](CO)[C@H](c3ccc(C#Cc4ccc(F)cc4)cc3)[C@@H]2C1	none (no result: Cneo AK release)
CN(C)CCCN(C(=O)CCOc1ccccc1)c1nc2ccc(F)cc2s1	PGC1a acetyl inh 50, DENV2 CPE rescue inconclusive
NC(=O)NCC#Cc1ccc2c(c1)[C@]1(C(=O)N2)[C@H](c2ccccc2OCCO)N2[C@H](c3ccccc3)[C@H](c3ccccc3)OC(=O)[C@H]2[C@@H]1C(=O)N1CCN(c2ncccn2)CC1	none (no result: PGC1a acetyl inh, FN deposit inh, Xi reactivation)
CSc1cccc(N2CC(C(=O)NCCN3C(=O)S/C(=C\c4cccnc4)C3=O)CC2=O)c1 (configuration not stated)	PGC1a acetyl inh 75
C[C@H]1CCCCO[C@@H](CN(C)Cc2ccc(C(F)(F)F)cc2)[C@@H](C)CN([C@@H](C)CO)C(=O)c2cc(NC(=O)c3ccccc3)ccc2O1	DENV2 CPE rescue 23 (no result: FN deposit inh)
CCOC(=O)c1sc(NC(=O)c2c(CC)noc2C)nc1C	F508del corr 14.2
CC(C)(C)C1COc2ccccc2N1C(=O)c1cccc(Cl)c1 (configuration not stated)	F508del corr 9.5
CNC(=S)Nc1ccc(OC)c(OC)c1	none (no result: F508del corr, DENV2 CPE rescue, Xi reactivation)
Cc1ccc(-c2nnc(SCC(=O)N/N=C/c3ccccc3C(=O)O)n2-c2ccc(C)cc2)cc1	none
CCCN1C[C@@H](C)[C@H](OC)CN(C)C(=O)c2ccc(NC(=O)Nc3c(C)noc3C)cc2OC[C@@H]1C	DENV2 CPE rescue 22
O=C(O)c1ccc(Sc2ccccn2)c([N+](=O)[O-])c1	none
OCCCc1cn(CC2CCCCC2)nn1	DENV2 CPE rescue 48
COCCSc1ccccc1C(=O)Nc1cc([N+](=O)[O-])ccc1OC	F508del corr 18 (no result: Cneo AK release)
COc1ccc(S(=O)(=O)Nc2ccc3c(c2)C(=O)N([C@H](C)CO)C[C@H](C)[C@@H](CN(C)S(=O)(=O)c2ccc(F)cc2)OCCCC[C@H](C)O3)cc1	none (no result: FN deposit inh)
Cc1ccccc1-c1ccc([C@H]2[C@H]3CN(CC4CCOCC4)CCCCN3[C@H]2CO)cc1	none (no result: FN deposit inh)
COc1ccc(NC(=O)Nc2ccc3c(c2)C(=O)N([C@@H](C)CO)C[C@@H](C)[C@H](CN(C)C(=O)Cc2ccccc2)OCCCC[C@@H](C)O3)cc1	none (no result: FN deposit inh)
COc1ccc2c(c1)c(CC(=O)OCC(N)=O)c(C)n2C(=O)c1ccc(Cl)cc1	PGC1a acetyl inh inconclusive
CC1=Nc2cc(C(=O)NCc3ccco3)ccc2Sc2ccc(C)cc21	none (no result: PGC1a acetyl inh, F508del corr, DENV2 CPE rescue, FN deposit inh, Xi reactivation)
C[C@@H]1CN([C@@H](C)CO)C(=O)c2cc(NC(=O)CCCCCC(=O)Nc3ccccc3N)ccc2O[C@@H]1CN(C)Cc1ccc2c(c1)OCO2	DENV2 CPE rescue 20 (no result: FN deposit inh, Cneo AK release)
C[C@@H]1CCCCO[C@@H](CN(C)C(=O)CCCN(C)C)[C@H](C)CN([C@@H](C)CO)C(=O)c2cc(NC(=O)Cc3ccccc3)ccc2O1	none
COc1ccccc1-c1ccccc1[C@H]1[C@@H](C#N)N(C(=O)C2CC2)[C@H]1CO	none (no result: Cneo AK release)
O=C(N[C@H]1C=C[C@H](CC(=O)N2CCc3ccccc3C2)O[C@H]1CO)C1CCOCC1	none (no result: FN deposit inh, Cneo AK release)
C[C@H]1CCCCO[C@H](CN(C)Cc2ccc(C(=O)O)cc2)[C@@H](C)CN([C@@H](C)CO)C(=O)c2cc(NC(=O)c3ccncc3)ccc2O1	none (no result: FN deposit inh)
O=C(C[C@@H]1CC[C@H]2[C@@H](COC[C@H](O)CN2C(=O)Nc2ccc(Cl)cc2)O1)N1CCCCC1	none
COC(=O)CSc1[nH]c2ccc(F)cc2c1[N+](=O)[O-]	none
CC(C)(C)OC(=O)C[C@H]1C/C=C\C[C@H](CC(=O)N[C@@H](CO)Cc2ccccc2)C(=O)N[C@H](C(C)(C)C)COC1=O	DENV2 CPE rescue 63 (no result: PGC1a acetyl inh)
COc1ccc2c3c(n(C)c2c1)[C@H](CO)N(C(=O)Nc1ccccc1F)CC31CN(C)C1	DENV2 CPE rescue 86.0 (no result: FN deposit inh, Cneo AK release)
O=C(Nc1ccccc1)N1CCCCN2[C@H](C1)[C@H](c1ccc(-c3ccncc3)cc1)[C@@H]2CO	none (no result: FN deposit inh)
CC(C)CN(C(=O)c1cc(Cl)nc2ccccc12)c1c(N)n(Cc2ccccc2)c(=O)[nH]c1=O	DENV2 CPE rescue 55.9 (no result: PGC1a acetyl inh)
C[C@@H]1CN([C@@H](C)CO)C(=O)c2cccc(NS(=O)(=O)c3ccc(F)cc3)c2O[C@H]1CN(C)S(=O)(=O)c1ccc(Cl)cc1	Cneo AK release 110 (no result: FN deposit inh)
CCOC(=O)[C@H]1[C@H]2COc3ccc(Cl)cc3[C@H]2N2C(=O)CNC(=O)[C@@]12C	none
C[C@H](CO)N1C[C@H](C)[C@H](CN(C)C(=O)Nc2ccccc2)Oc2ccc(NS(=O)(=O)c3ccccc3)cc2CC1=O	DENV2 CPE rescue 34 (no result: FN deposit inh)
CC(C)NC(=O)N1CC[C@@H]2[C@H]1c1cc(Br)ccc1N(C)[C@@H]2CO	DENV2 CPE rescue 108
